Results published in ChEMBL document CHEMBL1144046, “2-Methylene 19-nor-25-dehydro-1alpha-hydroxyvitamin D3 26,23-lactones: synthesis, biological activities and molecular basis of passive antagonism” (Bioorg Med Chem, 2008).

Experiments:
[1] = target: T1, Vitamin D3 receptor (Rattus norvegicus, UniProt P13053); assay: Displacement of [3H]1,25-(OH)2D3 from rat recombinant His-tagged VDR ligand-binding domain expressed in Escherichia coli BL21
T1 sequence (P13053 whole entry): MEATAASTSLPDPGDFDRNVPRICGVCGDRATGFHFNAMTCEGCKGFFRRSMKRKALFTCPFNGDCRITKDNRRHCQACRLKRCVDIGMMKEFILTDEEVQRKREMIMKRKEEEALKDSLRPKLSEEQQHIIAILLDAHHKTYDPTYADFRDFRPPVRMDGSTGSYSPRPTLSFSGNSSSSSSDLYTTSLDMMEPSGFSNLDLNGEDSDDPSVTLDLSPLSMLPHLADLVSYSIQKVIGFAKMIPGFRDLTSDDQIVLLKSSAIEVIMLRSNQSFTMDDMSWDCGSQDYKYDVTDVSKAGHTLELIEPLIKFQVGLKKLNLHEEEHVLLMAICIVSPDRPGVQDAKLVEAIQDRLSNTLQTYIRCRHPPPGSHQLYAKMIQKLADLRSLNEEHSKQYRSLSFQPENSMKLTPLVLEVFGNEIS
How it was run: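 Crude lysate of E. coli–expressed His-tagged rat VDR-LBD (aa 115–423), diluted 1000-fold in 50 mM Tris, 100 mM KCl, 5 mM DTT, 0.5% Chaps, pH 7.5, BSA 100 µg/mL. Ligand preincubated 1 h RT, then [3H]-1,25-(OH)2D3 (~5000 dpm) 18 h at 4 °C. Dextran-charcoal separation, scintillation counting; at least twice in duplicate; EC50 for 50% displacement.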

[2] = target: T2, Vitamin D3 receptor (Homo sapiens, UniProt P11473); assay: Agonist activity at human VDR in COS7 cells assessed as induction of transcriptional transactivation after 24 hrs by mouse osteopontin luciferase reporter gene assay; format: functional, cell-based, COS-7
T2 sequence (P11473 whole entry): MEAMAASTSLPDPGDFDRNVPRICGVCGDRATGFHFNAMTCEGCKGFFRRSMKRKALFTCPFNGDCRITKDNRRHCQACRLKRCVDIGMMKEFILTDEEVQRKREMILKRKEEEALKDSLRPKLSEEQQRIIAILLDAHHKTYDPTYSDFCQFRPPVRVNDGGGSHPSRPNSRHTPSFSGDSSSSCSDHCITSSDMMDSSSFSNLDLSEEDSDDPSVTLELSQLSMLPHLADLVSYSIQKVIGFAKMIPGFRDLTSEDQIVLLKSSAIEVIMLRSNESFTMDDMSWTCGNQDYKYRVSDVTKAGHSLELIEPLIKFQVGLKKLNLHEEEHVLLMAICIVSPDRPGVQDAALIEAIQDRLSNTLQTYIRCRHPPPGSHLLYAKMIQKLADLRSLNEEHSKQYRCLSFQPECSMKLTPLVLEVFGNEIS

[3] = target: T2, Vitamin D3 receptor; assay: Antagonist activity at human VDR in COS7 cells assessed as induction of transcriptional transactivation after 24 hrs by mouse osteopontin luciferase reporter gene assay; format: functional, cell-based, COS-7
How it was run: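 Cos7 cells grown in DMEM + 5% FBS, seeded 2 × 10⁴/well; after 24 h lipofected with hVDR expression plasmid, SPPx3-TK-Luc reporter and pRL-CMV control. After 4 h switched to 5% charcoal-treated FCS; next day ligand given with 10 nM 1,25-(OH)2D3 for 24 h. Dual luciferase normalized to internal control; IC50 from dose–response curves.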

[4] = target: T2, Vitamin D3 receptor; assay: Agonist activity at human VDR in HEK293 cells assessed as induction of transcriptional transactivation after 24 hrs by mouse osteopontin luciferase reporter gene assay; format: functional, cell-based
[5] = target: T2, Vitamin D3 receptor; assay: Antagonist activity at human VDR in HEK293 cells assessed as induction of transcriptional transactivation after 24 hrs by mouse osteopontin luciferase reporter gene assay; format: functional, cell-based
How it was run: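 HEK293 cells in DMEM + 5% FBS with penicillin/streptomycin, 37 °C, 5% CO2; calcium phosphate cotransfection of hVDR expression plasmid and SPPx3-TK-Luc reporter. Compounds added 8 h later with 10 nM 1,25-(OH)2D3; harvest after 16–24 h. Luciferase normalized to β-galactosidase; triplicate; IC50 from dose–response curves.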

EC50 [1] [nM]	EC50 [2] [nM]	IC50 [3] [nM]	EC50 [4] [nM]	IC50 [5] [nM]	SMILES
20	150	1000	200	300	C=C1C[C@@H](C[C@@H](C)[C@H]2CC[C@H]3/C(=C/C=C4C[C@@H](O)C(=C)[C@H](O)C4)CCC[C@]23C)OC1=O
0.7	25		1		C=C1C[C@H](C[C@@H](C)[C@H]2CC[C@H]3/C(=C/C=C4C[C@@H](O)C(=C)[C@H](O)C4)CCC[C@]23C)OC1=O
5	10	100	15		C=C1C[C@H](C[C@H](C)[C@H]2CC[C@H]3/C(=C/C=C4C[C@@H](O)C(=C)[C@H](O)C4)CCC[C@]23C)OC1=O
5	6	300	20		C=C1C[C@@H](C[C@H](C)[C@H]2CC[C@H]3/C(=C/C=C4C[C@@H](O)C(=C)[C@H](O)C4)CCC[C@]23C)OC1=O
